Test results as given in the EternaBench riboswitch data.

Tested on: MS2 coat protein
Assay: apparent Kd, MS2 coat protein; higher = weaker binding; RNA-MaP array; FMN 200 µM where present
In short: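 SNAP-549-labelled MS2 coat protein, doubled from 0.7 or 1.5 nM to 3 µM, was titrated over designs transcribed by stalled E. coli RNA polymerase on Illumina sequencing-chip clusters. Titrations were run without and then with constant ligand in 100 mM Tris-HCl pH 7.5, 80 mM KCl, 4 mM MgCl2, BSA, DTT, yeast tRNA and Tween-20. The apparent Kd is the median of filtered per-cluster fits to green signal normalised to red-channel RNA signal and control-cluster median Fmax.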

[1] = designed as: OFF switch for flavin mononucleotide, no ligand
[2] = ligand present: flavin mononucleotide, designed as: OFF switch for flavin mononucleotide
[3] = designed as: ON switch for flavin mononucleotide, no ligand
[4] = ligand present: flavin mononucleotide, designed as: ON switch for flavin mononucleotide

Sequence | apparent Kd [1] [µM] | apparent Kd [2] [µM] | apparent Kd [3] [µM] | apparent Kd [4] [µM]
UCCUUGUCCUGAGGAUAUCCGCGGUUCCCAUAAGGAGAAGGCAGGACAUGAGGAUCACCCAUGUACCCAGAAAACGUGCAGAGU | 0.024 | 0.156 | – | –
AAUAAGGGAGGAUAUGCGGAACGGUUUGUUCUCAGUGAGGCACAUGAGGAUCACCCAUGUAGAAGGCCCGGCAA | 0.0138 | 0.0931 | – | –
GGUACUCAAAGAGUACCAAUACGUACAUGAGGAUCACCCAUGUAGGAUAUGCUACUCAAAGAGUAGCAGAAGGACAUGUGCCUA | 0.0127 | 0.031 | – | –
CGAUAACAUAGUUAUCCGUAACGGACAUGAGGAUCACCCAUGUAGGAUAUGUUACUCAACGAGUAACAGAAGGACAUGAGUCCU | 0.0118 | 0.054 | – | –
UUACAUACAAAGGUACAUGAGGAUCACCCAUGUUUGUUGGGAAGAAGGGUAACAGUACUACAUAUAUAGGAUAUUUCACAAAUA | – | – | 0.122 | 0.0866
ACUUUAUAUGAGAAGGUGAAGUGGAAACAUGAGGAUCACCCAUGUAAUACGAAGCGUAUUUUUAUCAAGGAUAUCAUAUAAAGA | – | – | 0.0108 | 0.00881
AAUAUAAAAGAGCUGGAUAACUCGACAUGAGGAUCACCCAUGUAGGAUAUCAGCACGAUAAGUGCUGAGAAGGACAACCAGCUC | 0.0146 | 0.0162 | – | –
CGAUAGGACAGAGGAUAUACACAUGAGGAUCACCCAUGUGAUUACAACUCUUAAGAUUCAAACAUGUAGAAGGCUGUCCUAUCG | 0.0119 | 0.0304 | – | –
CCAUCGGAAGGAUAUACAUGAGGAUCACCCAUGUGCGAGCCCGCGCUCUCGGGAAGAUGUAGAAGGUUCAAGAA | 0.0359 | 0.0363 | – | –
UCGUACAUUCGAGGAUAUCGGUGAUUAAUAAUACGAGAAGGCGAUUUUAGGCAUAAAGCCUUAGACAUGAGGAUCACCCAUGUA | – | – | 0.0897 | 0.0537
GCGCGAAGGUAGGAUAUCCAGGGAUCUUCCCGCGGAGAAGGACCCACAUGAGGAUCACCCAUGUGGUGAUCCUG | 0.0161 | 0.0174 | – | –
GUGUACGUAGGAUAUGCUGGAAUCUAGCGAAGCUAGGUUCCACAUGAGGAUCACCCAUGUAGAAGGGCGUACAC | 0.182 | 0.0471 | – | –
UUCCUCAUAACAUGAGGAUCACCCAUGUAUUAAUAGAUAACUGAGGAUAUACUAAUAAUGUUUAUGUAGAAGGCAGAUACAGAU | 0.0496 | 0.106 | – | –
CCUCAGUAAGGAUAUCAGCUUAUAGAGUUGGUAAUGAGAGCUGAGAAGGUACAUGAGGAUCACCCAUGUUAGUU | 0.0218 | 0.0573 | – | –
GAGCUCAAGCAGAAGGCCGUAUGUCAAUCGACAUGAGGAUCACCCAUGUAUGAGCUCGGCGUCGCGGAGGAUAUGCAGGCUCUA | – | – | 0.0186 | 0.00663
GGUGCGUUUGUGAGGAUAUGCUGGUCCUUGGAUCAGCAGAAGGCACAUGAGGAUCACCCAUGUGGUGUCCGUCC | 0.222 | 0.117 | – | –
GCACGGAAAGGAUAUGCACGGCUAGCUCGCGUUUUUGUGUGACAUGAGGAUCACCCAUGUAGAAGGUUCAGUGG | 0.068 | 0.0718 | – | –
UUGGACCUAGGAUAUACAUGAGGAUCACCCAUGUUGGCGCACGCCCACCUGGGCCCGAGUAGAAGGAGGAAUGU | 0.0189 | 0.0203 | – | –
GAGAUGUGAGGAUAUCUGGACCGUGGAAGAGCCACGGUCCGAGAGAAGGCACAUGAGGAUCACCCAUGUGAUGA | 0.0384 | 0.171 | – | –
AUUAAAACAUAGGAUAUCGAAUUUAUCAUUUAACGAGAAGGAUGAACAUGAGGAUCACCCAUGUGGUAUCAUGG | 0.361 | 0.207 | – | –
CAGUACUGAGGAUAUACAUGAGGAUCACCCAUGUGUUCCAGCUAGGAGACUAGCAAAAGUAGAAGGCAGUACUG | 0.027 | 0.345 | – | –
ACGACAAAAGUCGAACGAUGUAGCAGAAGGACAUGAGGAUCACCCAUGUAAAAUGUAACAGCCAUGUAGGAUAUGCAAAAUCGA | 0.0377 | 0.159 | – | –
CGUUGAUAAUAUCUUCACAUGAGGAUCACCCAUGUCGCUCGACAGGAUAUAUUUGAGUUGUUUAAGUAGAAGGGUCGCAGAUGC | – | – | 0.148 | 0.136
AAUUACAGAGGAUAUGCGCGGUAAAACAUGAGGAUCACCCAUGUGAUACCUGCAUGACCGGCAGAAGGCUGCGUUU | 0.0223 | 0.108 | – | –

Sequence | apparent Kd [1] [µM] | apparent Kd [2] [µM] | apparent Kd [3] [µM] | apparent Kd [4] [µM]
AUGAGUAAAGCAGGAUAUCUAUUGUCUCUGUAACAUGAGGAUCACCCAUGUAGAGAAGGGCUUAGUCAUUCUCUUCGGAGUUGU | 0.0174 | 0.0166 | – | –
AGUCAUACAGGAUAUACAUGAGGAUCACCCAUGUAUAUCCAAAAUGGGUGAUCCUCAUGUAGAAGGGUAUGACA | 0.0103 | 0.0105 | – | –
UUUAUGUCAGGAUAUACAUGAGGAUCACCCAUGUAUAUCUUAAAAUAUACAUGGGAAUGUAGAAGGGACCUCCU | 0.051 | 0.041 | – | –
GAUUAACAUGAGGAUCACCCAUGUCGUUAUAUGGGAGGAUAUACGUGGACCGUAGUCCGCGUAGAAGGCCUAAUUG | – | – | 0.311 | 0.0603
AAAAAACAUGAGGAUCACCCAUGUCAGGAUAUCGUGCAGAAAAAAAAAAAAAACUGCACGAGAAGGGACAUGAA | 0.236 | 0.192 | – | –
UGUAUGGACAGAGGAUAUACCGAUAGGAGAUACUAUCGACUAGUCCUCACAUGAGGAUCACCCAUGUAGAAGGCUGUCCAUACU | 0.0252 | 0.179 | – | –
CCUCUACAUGAGGAUCACCCAUGUGAGGAUAUGCGAGGCGCGCUCGAUGAGCACGCCGGUAGAAGGCAUGUGGU | 0.0238 | 0.0516 | – | –
AGCUAGGCAGGAUAUACGUAAAUGUCGAAAGACGUAUUGGGACAUGAGGAUCACCCAUGUAGAAGGGCCUAGCA | 0.0316 | 0.165 | – | –
CUCACGUUAGUAGGAUAUCCGACAUGAGGAUCACCCAUGUCACUACGCCGAUAGGGAAGGUGUAAGGAGAAGGGCUGAUAAAUA | – | – | 0.124 | 0.0929
GGAGACCUCAUAGGAUAUGCUGGACUUUGUCCAGCAGAAGGGUGAAAACAUGAGGAUCACCCAUGUAUGGUCUCCAAAUUUAAU | – | – | 0.992 | 0.327
GGGCCCGGAGGAUAUACAUGAGGAUCACCCAUGUACUCGGGCUCUAUUGGGCUCGGGUGUAGAAGGCCGGGCCC | 0.0137 | 0.0141 | – | –
AUUCCCAACCAGAAGGACAUGAGGAUCACCCAUGUAGGAUAUGGGUGGGCGACCCGAACUUGGACGAAAUCGCAAUUCUCACAC | – | – | 0.0578 | 0.0104
AGUAGUUUAACAUGAGGAUCACCCAUGUAUCUAUCUGUAACCUAGGAUAUGGACGUUGUAUUUAACCAGAAGGAGGAUCGUUUA | – | – | 0.0285 | 0.017
CGAUAUUAUGCAGGAUAUCUUCCUUGAAUGAGGAGAGAAGGGCAUAGGGAGACAUAAGCCUUAUUACAUGAGGAUCACCCAUGU | 0.0107 | 0.00883 | – | –
UUUUGGCGGGCAGGAUAUACUAAGACAUGAGGAUCACCCAUGUACUUGCAAGAUGUCCGUGUCGAGUAGAAGGGCCAAGCUAUA | 0.00497 | 0.0078 | – | –
CCCGGCGAGUCGCUACGCCGAGAGCAGGAUAUUCCGCCGUGAUCUACAUGAGGAUCACCCAUGUGGAAGAAGGGCUACACAAAA | 0.0151 | 0.158 | – | –
AUUAUACAUGAGGAUCACCCAUGUAAUUAAUUAAUUAAGAUCUAGGAUAUCAGCUCGUUUAGAGCUGAGAAGGAGAUCACAUGU | – | – | 0.0301 | 0.0187
ACACGACAUGAGGAUCACCCAUGUUUCCGAUUCACAGGAUAUGGGACAUCCGGAGGGUGACCAGAAGGGUGACUCG | – | – | 0.151 | 0.0283
UUAAAUCAUGUAGGAUAUGCAUGGCGAAGCUACGCAGAAGGACAUGAGGAUCACCCAUGUUAUAGCGUCCAAGUAAGGAUGCAA | 0.0848 | 0.269 | – | –
UCUGGGUCUGUGAGGAUAUUGGGUCUGAAAGGGCUCGAGAAGGCACAUGAGGAUCACCCAUGUAAGGGCUCGGG | 0.0276 | 0.0216 | – | –
AACUGAGCCCAAGGAUAUCCUCACUUCCACUACAUGAGGAUCACCCAUGUCAGAUCGUCUGUGUAGGAGAAGGUGGUGUACAUG | – | – | 0.33 | 0.623
UCGACGAAAGUCGAACGAUGUAGCAGAAGGACAUGAGGAUCACCCAUGUCAGCUGUAACAGCCAUGUAGGAUAUGCUACAUCGC | 0.00427 | 0.0057 | – | –
UGGUCCUGAGGAUAUGCACCUCAAGUUAUCGUUCACCAUGCACAUGAGGAUCACCCAUGUAGAAGGUAGGAUCG | 0.0188 | 0.0166 | – | –
ACAUGAGGAUGAGGAUAUUCAUACAUGAGGAUAGAAGAAGGCAUACAUGAGGAUCACCCAUGUAUACACAUGAGGAUCCCUUAU | 0.0811 | 0.156 | – | –
